# This is a sample that favours compounds with a hit; in the whole collection about 1.9% have one here.
# KLK7 zymogen act – activates the human kallikrein-7 zymogen | purified proKLK7, EDANS-DABCYL substrate fluorescence; 100% is mature enzyme control, 0% vehicle | P49862 | activation, % at 7 µM | AID 652039 | 0.9% of 370,000 active;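 active = activation above the mean of all tested compounds plus 3 SD, computed per campaign excluding outliers beyond control limits, cut at about 13% in these data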
# Target sequence (P49862 whole entry, looked up): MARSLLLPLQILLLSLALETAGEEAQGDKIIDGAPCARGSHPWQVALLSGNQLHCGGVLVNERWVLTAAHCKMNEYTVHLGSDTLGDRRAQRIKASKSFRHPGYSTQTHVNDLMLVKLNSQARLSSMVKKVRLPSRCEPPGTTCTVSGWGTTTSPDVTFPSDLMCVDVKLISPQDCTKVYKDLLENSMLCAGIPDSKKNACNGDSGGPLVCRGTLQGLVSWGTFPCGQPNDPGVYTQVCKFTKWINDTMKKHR
# V-ATPase pHluor – alters yeast V-ATPase proton transport | 0.37% of 350,000 active | response, % at 10 µM | S. cerevisiae, pHLuorin cytosolic pH fluorescence; in the data active = response mostly above about 7.3%, no sharp cut-off; inactive = mostly below about 5.4%; note: actives read high
# T cell modulator – T cell immune modulators affecting CD8 T cell-vesicle binding; AID 2052; 0.068% of 330,000 active; 2C CD8+ T cell-vesicle binding, flow cytometry; stronger effect = lower value; response (vesicle binding), % at 7 µM;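 active = response, share of CD8 T cells binding vesicles, and their 90th percentile fluorescence all below set limits, cut at about 80% in these data, passing the limit was not always enough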;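 note: values below 100% mean blocked vesicle binding to the CD8+ T cells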
#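 Also added: QL9-peptide-loaded Drosophila micro-vesicles bearing Ld, ICAM-1 and B7-1; Test system: purified 2C TCR transgenic mouse naive CD8+ T cells; Measured by: cytometric PE anti-B7-1 and Alexa647 anti-CD8 signals after 1% paraformaldehyde fixation; Timing: binding step 1.5 h, 37 °C, antibody labelling 20 min, ice.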
# MIN6 prolif – inducers of beta-cell replication in MIN6 cells | MIN6 cells proliferation, ATPlite luminescence, 48 h; cells starved in 0.2% serum; 100% = growth in 10% serum | proliferation, % at 10 µM | 0.29% of 330,000 active | AID 2380;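 active = compounds whose signal lies at least 3.5 SD above the mean of all wells on their plate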;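 note: 0% = DMSO-treated cells in low-serum medium and 100% = 10% serum control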
# Rce1 inh – inhibitors of yeast Ras-converting enzyme; yeast membranes, quenched prenylated peptide cleavage fluorescence; AID 2563; calls only; Q03530; 0.27% of 290,000 active;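 active = fall in fluorescence gain of 50% or more versus controls, with final raw signal at or below 3038400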;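 note: plate controls were neutral control wells for no effect and wells lacking membranes for full effect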
# Target sequence (Q03530 whole entry, looked up): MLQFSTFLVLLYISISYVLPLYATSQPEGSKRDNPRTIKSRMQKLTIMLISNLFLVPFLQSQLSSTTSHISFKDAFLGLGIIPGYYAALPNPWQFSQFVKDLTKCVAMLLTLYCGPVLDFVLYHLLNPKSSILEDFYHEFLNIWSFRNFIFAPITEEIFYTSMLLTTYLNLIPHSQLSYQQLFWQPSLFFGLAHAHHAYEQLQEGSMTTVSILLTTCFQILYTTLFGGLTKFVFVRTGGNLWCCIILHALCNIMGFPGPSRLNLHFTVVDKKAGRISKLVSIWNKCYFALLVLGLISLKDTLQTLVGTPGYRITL
# Yeast superoxide – caloric restriction mimetics inhibiting age-related superoxide in yeast; superoxide response (% of plate mean), % at 10 µM; 0.18% of 330,000 active; AID 2690; S. cerevisiae aged cells, superoxide DHE fluorescence; stronger effect = lower value;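 active = superoxide response under a set limit, about three screen SD below normal, cut at about 65% in these data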;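 note: yeast aged for seven days with compound at 30 °C before DHE staining; 100% = average MFI of all compound-treated wells on the plate with controls excluded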
# Superoxide pick – yeast aging superoxide inhibition, cherry pick confirmation | shares compounds with Yeast superoxide | S. cerevisiae aging, superoxide DHE fluorescence; stronger effect = lower value | superoxide response (% of plate), % at 10 µM | 1% of 850 active | AID 434994;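 active = superoxide signal below 65% of the plate average of sample wells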;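 note: cells aged with compound for 7 days at 30 degrees C before staining; 100% equals mean DHE fluorescence of all compound wells on the plate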
# DHE fluor count – counter-screen for compounds affecting DHE oxidation and fluorescence in yeast | fluorescence response, % at 10 µM | AID 435000 | S. cerevisiae BY4741, flow cytometry; stronger effect = lower value | 850 tested, under 10 active | shares compounds with Yeast superoxide;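 active = fluorescence response below 15%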;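 note: percent of the mean fluorescence averaged over all compound wells on the plate; lower means stronger quenching of DHE signal or ROS scavenging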
# The depositor's hits bear a star; i = inactive; · = no result shown.
SMILES,KLK7 zymogen act,V-ATPase pHluor,T cell modulator,MIN6 prolif,Rce1 inh,Yeast superoxide,Superoxide pick,DHE fluor count
Cc1ccc(-c2nnc(Nc3ccc(OCC(N)=O)cc3)c3ccccc23)cc1S(N)(=O)=O,0.8,1.2,49.7,-1.3,i,104.2,103.8,97.4
N#Cc1ccccc1NC(=O)CN1CCN(c2ccccn2)CC1,-0.6,3.8,254.1,-1.8,i,98.3,109.1,100.4
CCNC(=S)NNC(=O)c1csc2c1CCCC2,·,2.4,268.2,-2.3,i,58.4*,88.0,102.9
CCCCn1c2ccccc2c2cc(CC(N)=O)ccc21,0.0,-6.9,505.7,1.4,i,103.2,93.9,91.4
COC(=O)CN(c1ccccc1)S(=O)(=O)c1ccccc1,0.3,0.6,358.4,0.6,i,90.9,100.0,91.4
COC(=O)c1ccccc1NC(=O)CN1CCN(c2ccccn2)CC1,0.1,1.0,613.8,3.0,i,105.3,98.8,92.8
CCOc1cc(C(=O)OCC(=O)Nc2ccc(SC(F)F)cc2)cc(OCC)c1OCC,0.4,3.3,224.6,-4.5,i,39.4*,105.1,101.7
C=CCN(CC=C)CC(O)Cn1c2ccccc2c2ccccc21 (configuration not stated),-0.2,0.0,423.4,-1.6,i,96.6,92.1,98.1
CCN(CC)S(=O)(=O)c1ccc(N2CCCC2)c(NC(=O)Cc2ccccc2)c1,0.2,-0.9,376.3,-4.0,i,39.7*,110.4,108.0
C#CCSc1nnc(-c2ccc(C)cc2)o1,0.3,-4.4,435.1,-0.9,i,96.3,81.3,92.9
NNC(=O)CCn1c2ccccc2c2ccccc21,-0.4,-1.2,244.9,-3.5,i,107.6,96.8,106.0
CSc1ccc(/C=C(\C#N)C(=O)NC2CCCCC2)cc1,-0.2,-2.2,238.7,0.0,i,60.1*,101.8,90.8
COc1ccc2c(c1)OC13CCN(C)CC1C2C(C(=O)c1ccc(F)cc1)C(=O)N3 (configuration not stated),0.7,-5.4,483.0,-2.5,i,93.7,·,·
Cc1c(C)c2ccc(OCC(=O)c3ccccc3)cc2oc1=O,-4.8,2.7,201.6,0.3,i,94.7,·,·
CC(C)CN1C(=O)c2ccc(NC(=O)c3ccco3)cc2C1=O,0.5,-0.9,277.0,1.6,i,91.1,·,·
COC(=O)C1=NN(c2cccc3ccccc23)C2C(=O)N(c3ccccc3OC)C(=O)C12 (configuration not stated),2.3,4.3,947.3,-1.7,i,113.7,·,·
O=C(NC1CC1)c1ccc2sc([C@H]3C[C@H](O)[C@@H](CO)O3)nc2c1,-0.1,·,·,·,·,·,·,·
COc1ccc(CCNC(=O)CNS(=O)(=O)c2ccc(N(C)C)c([N+](=O)[O-])c2)cc1OC,-0.1,-1.5,85.2,-4.3,i,65.3*,100.2,98.7
Cc1cccn2c(=O)c3cc(C(=O)NC4CCCCC4)c(=N)n(CCN4CCOCC4)c3nc12,8.4,0.8,353.4,4.8,i,94.0,·,·
Cc1ccc(C)c(OCCC(=O)OCC(=O)NNC(=O)c2ccccc2)c1,0.5,2.2,200.2,4.3,·,80.7,·,·
Cc1c(N=Cc2c(O)n(C)c(=O)c3ccccc23)c(=O)n(-c2ccccc2)n1C,·,-1.8,161.2,-0.8,·,105.2,·,·
O=C(CN1CCN(c2ccccn2)CC1)Nc1ccccc1Br,1.0,1.7,401.2,1.4,i,94.3,108.4,98.6
CN(Cc1ccccc1Cl)C(=O)CNC(=O)C12CC3CC(CC(C3)C1)C2,-0.4,-0.6,165.6,-1.9,·,97.7,·,·
COc1ccc(NC(=O)CCN2C(=O)c3ccccc3C2=O)c(OC)c1,-0.1,5.0,266.4,-4.0,i,109.9,·,·
O=C(CN1CCN(c2ccccn2)CC1)Nc1cccc(Br)c1,-0.1,-2.3,104.5,2.8,i,101.8,92.1,102.1
SMILES,KLK7 zymogen act,V-ATPase pHluor,T cell modulator,MIN6 prolif,Rce1 inh,Yeast superoxide,Superoxide pick,DHE fluor count
O=C(Nc1cccc(Cl)c1)Nc1ccc2nccnc2c1,0.2,0.5,154.5,0.3,i,59.7*,85.9,93.6
O=C(O)c1cnc2ccccc2n1,-0.2,1.3,648.0,-2.4,i,64.3*,70.6,94.4
O=C(Cc1ccccc1F)Nc1cc(S(=O)(=O)N2CCOCC2)ccc1N1CCCC1,-0.2,·,515.4,2.3,·,94.0,109.8,105.1
O=C(Nc1ncc2c(n1)-c1ccccc1CC2)C1CC1,0.2,-1.2,292.4,-0.7,i,91.8,·,·
COc1ccc([N+](=O)[O-])cc1N(CC(O)CN(C)C)S(=O)(=O)c1ccccc1 (configuration not stated),-0.6,3.2,159.7,-0.9,i,54.4*,105.4,111.2
O=C(C[C@@H]1C/C=C\CCC(=O)O[C@H](c2ccccc2)CNC1=O)N[C@H](CO)Cc1ccccc1,-0.3,-1.8,293.2,-2.0,·,110.1,·,·
CS(=O)(=O)c1ccc(Cl)c(NC(=O)CSC(=S)N2CCCC2)c1,-0.1,-2.8,i,1.7,i,91.4,·,·
OC[C@@H]1CN(CCN2CCOCC2)C[C@H](n2cnc3c(NCc4ccco4)ncnc32)O1,0.0,·,·,·,·,·,·,·
CC1(C)CC(NC(=O)c2cc(COc3cccc(C(F)(F)F)c3)on2)CCO1 (configuration not stated),-0.3,-10.2,424.6,-1.1,i,112.3,·,·
CCOc1cc(C(=O)NC2CC(C)(C)NC(C)(C)C2)cc(OCC)c1OCC,0.0,0.4,232.7,-2.8,·,96.8,·,·
COc1ccc(C)cc1NC(=O)CN1CCN(c2ccccn2)CC1,0.6,0.9,200.0,-3.0,i,103.1,107.2,93.4
O=C(Nc1nnc(-c2ccc(F)cc2)o1)c1ccc(S(=O)(=O)N2CCOCC2)cc1,·,-2.6,143.8,-6.1,i,98.0,104.5,111.7
COc1cccc(NC(=O)CN2CCN(CC(=O)Nc3ccc(F)cc3)CC2)c1,-1.0,5.9,92.9,-2.1,i,61.1*,112.6,105.1
O=C(/C=C/c1cccs1)NC(=S)NNC(=O)Cc1cccs1,-0.7,-1.0,305.6,-3.3,i,39.3*,73.2,97.4
Cc1cccc(NC(=O)c2nc[nH]c2C(=O)N[C@@H](CC(C)C)C(=O)OCc2ccccc2)c1,-3.8,3.5,748.8,-6.8,i,63.3*,91.2,94.4
c1cc2c3c(cccc3c1)C(N1CCCCC1)=N2,·,-0.9,144.7,0.2,·,89.8,·,·
CCc1nc(NC(C)(C)C)c2cnn(-c3ccccc3)c2n1,-0.4,1.2,74.6,-3.6,i,94.6,100.7,96.6
C/C=C/c1cccc(-c2nc(C(=O)N3CCN(C)CC3)cc3c2[C@@H](CCO)N(C(=O)NC(C)C)C3)c1,0.2,·,·,·,·,·,·,·
CCOC(=O)NC(=O)/C(C#N)=N\Nc1ccc(Cl)cc1,0.0,-2.9,130.1,0.8,i,106.9,102.5,98.5

# Screens as filed in PubChem.
